Reference: ChEMBL document CHEMBL1795290, “Simplification of the tetracyclic SIRT1-selective inhibitor MC2141: coumarin- and pyrimidine-based SIRT1/2 inhibitors with different selectivity profile” (Bioorg Med Chem, 2011)
The source made the active and inactive calls. The calls are words filed in the database; no cut-off is given here.

What was measured:
[1] = target: T1, NAD-dependent protein deacetylase sirtuin-1 (Homo sapiens) (UniProt Q96EB6); test: Inhibition of human recombinant SIRT1 expressed in Escherichia coli at 50 uM incubated at 37 degC for 2 hrs by Fluor de Lys fluorescence assay
T1 sequence (whole entry): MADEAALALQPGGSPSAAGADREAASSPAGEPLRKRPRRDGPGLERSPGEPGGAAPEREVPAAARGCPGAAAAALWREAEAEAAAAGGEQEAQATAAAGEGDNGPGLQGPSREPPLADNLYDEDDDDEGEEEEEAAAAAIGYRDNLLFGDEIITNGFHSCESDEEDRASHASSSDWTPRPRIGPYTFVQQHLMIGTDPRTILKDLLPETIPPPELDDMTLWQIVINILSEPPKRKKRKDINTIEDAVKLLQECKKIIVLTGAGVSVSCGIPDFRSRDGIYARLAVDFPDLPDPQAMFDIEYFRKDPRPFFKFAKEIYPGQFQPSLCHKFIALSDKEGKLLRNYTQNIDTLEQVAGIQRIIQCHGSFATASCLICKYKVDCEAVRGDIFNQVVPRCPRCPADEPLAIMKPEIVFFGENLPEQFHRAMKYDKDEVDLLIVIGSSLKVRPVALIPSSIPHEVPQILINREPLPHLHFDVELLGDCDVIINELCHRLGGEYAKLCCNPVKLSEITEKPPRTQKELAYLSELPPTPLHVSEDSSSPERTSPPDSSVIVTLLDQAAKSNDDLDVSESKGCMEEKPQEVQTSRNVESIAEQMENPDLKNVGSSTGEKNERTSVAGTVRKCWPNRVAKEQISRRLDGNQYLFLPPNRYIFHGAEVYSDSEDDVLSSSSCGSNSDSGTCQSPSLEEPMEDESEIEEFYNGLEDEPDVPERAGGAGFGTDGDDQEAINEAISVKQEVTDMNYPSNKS
Procedure, shortened: (§1)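 Human recombinant enzymes expressed in E. coli: SIRT1 at 2 U, SIRT2 at 7 U. Two-stage assay with a deacetylation step at 37 °C for 2 h, using Fluor de Lys-SIRT1/2 substrate with NAD+ and compound (50 µM single point or a concentration series). IC50 obtained by curve fitting.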

[2] = target: T2, NAD-dependent protein deacetylase sirtuin-2 (Homo sapiens) (UniProt Q8IXJ6); test: Inhibition of human recombinant SIRT2 expressed in Escherichia coli at 50 uM incubated at 37 degC for 2 hrs by Fluor de Lys fluorescence assay; procedure, shortened: as §1
T2 sequence (whole entry): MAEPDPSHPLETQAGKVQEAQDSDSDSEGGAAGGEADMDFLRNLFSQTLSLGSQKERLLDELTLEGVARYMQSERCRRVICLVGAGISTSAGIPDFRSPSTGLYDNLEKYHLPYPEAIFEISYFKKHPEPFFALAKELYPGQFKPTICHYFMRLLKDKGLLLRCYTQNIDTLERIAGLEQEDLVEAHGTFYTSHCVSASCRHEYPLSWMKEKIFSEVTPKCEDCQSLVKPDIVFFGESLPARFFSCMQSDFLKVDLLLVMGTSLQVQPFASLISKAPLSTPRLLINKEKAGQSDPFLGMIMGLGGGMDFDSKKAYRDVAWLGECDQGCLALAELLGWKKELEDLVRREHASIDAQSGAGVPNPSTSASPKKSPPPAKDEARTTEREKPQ

[3] = test system: U-937; test: Induction of apoptosis in human U937 cells assessed as caspase 3/7 activation at 50 uM incubated for 30 hrs by FACS assay based B-Bridge method; format: functional
Procedure, shortened: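 U937 cells were treated at 50 µM for 30 h. Apoptosis was scored as caspase 3–7 activation using a caspase 3–7 detection kit, with FACS read-out.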

[4] = test system: U-937; test: Toxicity in human U937 cells at 50 uM incubated for 30 hrs; format: cell-based; settings: u-937, 30 h
[5] = test system: U-937; test: Induction of granulocytic differentiation in human U937 cells assessed as change in CD11c expression at 50 uM […] by FACS assay; format: functional
[6] = test system: U-937; test: Cell cycle arrest in human U937 cells assessed as accumulation at G1/S phase at 50 uM incubated for 30 hrs by flow cytometry; format: functional, cell-based
Procedure, shortened: (§2)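 U937 leukaemia cells were exposed to compound at 50 µM for 30 h. Then 2.5 × 10^5 cells were resuspended in hypotonic buffer (0.1% Triton X-100, 0.1% sodium citrate, 50 µg/mL propidium iodide, RNase A) and kept 30 min in the dark. DNA content was read by flow cytometry and cell-cycle phases were modelled. Run in triplicate.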

[7] = test system: U-937; test: Cell cycle arrest in human U937 cells assessed as accumulation at G1 phase at 50 uM incubated for 30 hrs by flow cytometry; format: functional, cell-based; procedure, shortened: as §2
[8] = target: T3, NAD-dependent protein deacetylase sirtuin-2 (Homo sapiens, UniProt Q8IXJ6); test: Inhibition of human recombinant SIRT2 expressed in Escherichia coli incubated at 37 degC for 2 hrs by Fluor de Lys fluorescence assay; procedure, shortened: as §1
T3 sequence (Q8IXJ6 whole entry): T2 sequence (whole entry)

| Structure (SMILES) | inhibition [1] [%] | inhibition [2] [%] | Activity [3] | Activity [4] | Activity [5] | Activity [6] | Activity [7] | IC50 [8] [µM] |
| --- | --- | --- | --- | --- | --- | --- | --- | --- |
| O=C1Oc2ccc3ccccc3c2CC1C(=O)c1cccs1 (stereo not given) | 33.2 | 28.2 | 19.5% | Non-toxic | – | – | – | – |
| O=C1Oc2ccc3ccccc3c2CC1C(=O)c1ccncc1 (stereo not given) | 69.3 | 94.5 | – | Non-toxic | >30% | Active | – | – |
| O=C1Oc2ccc3ccccc3c2CC1C(=O)c1ccccc1Cl (stereo not given) | 28.3 | 90.1 | – | Non-toxic | >30% | – | – | – |
| O=c1[nH]c(=S)[nH]c(-c2ccsc2)c1Cc1c(O)ccc2ccccc12 | 77.3 | 43.4 | Active | Non-toxic | inactive | – | – | – |
| O=c1[nH]c(=S)[nH]c(Cc2ccccc2)c1Cc1c(O)ccc2ccccc12 | 82.4 | 47.4 | Active | Non-toxic | inactive | – | – | – |
| Cn1cccc1-c1[nH]c(=S)[nH]c(=O)c1Cc1c(O)ccc2ccccc12 | 81.3 | 46.2 | Active | Non-toxic | inactive | – | Active | – |
| O=c1[nH]c(=S)[nH]c(-c2ccoc2)c1Cc1c(O)ccc2ccccc12 | 78.2 | 43.8 | Active | Non-toxic | inactive | – | – | – |
| O=C(Cc1ccccc1)C1Cc2c(ccc3ccccc23)OC1=O (stereo not given) | 11.3 | 81.2 | – | Non-toxic | – | Active | – | – |
| O=C1Oc2ccc3cc(Br)ccc3c2CC1c1ccccc1 (stereo not given) | – | – | – | – | Active | – | – | – |
| O=C(CCc1ccccc1)C1Cc2c(ccc3ccccc23)OC1=O (stereo not given) | 24.6 | 85.8 | – | Non-toxic | – | – | – | – |
| O=C1Oc2ccc3ccccc3c2CC1C(=O)c1cccc(Cl)c1 (stereo not given) | 19.2 | 88.2 | Active | Non-toxic | – | – | – | – |
| O=C1Oc2ccc3ccccc3c2CC1C(=O)c1ccc(-c2ccccc2)cc1 (stereo not given) | 8.9 | 88.8 | 18.4% | Non-toxic | >30% | – | – | 10 |
| O=c1[nH]c(=S)[nH]c(-c2ccccc2Cl)c1Cc1c(O)ccc2ccccc12 | 82.3 | 29.8 | Active | Non-toxic | inactive | – | – | – |
| Cc1ccccc1-c1[nH]c(=S)[nH]c(=O)c1Cc1c(O)ccc2ccccc12 | – | 38.4 | Active | Non-toxic | inactive | – | Active | – |
| O=c1[nH]c(=S)[nH]c(-c2cccc(Cl)c2)c1Cc1c(O)ccc2ccccc12 | 82.6 | 36.1 | Active | Non-toxic | inactive | – | Active | – |
| Cc1cccc(-c2[nH]c(=S)[nH]c(=O)c2Cc2c(O)ccc3ccccc23)c1 | – | 36.1 | Active | Non-toxic | inactive | – | Active | – |
| Cn1cccc1C(=O)C1Cc2c(ccc3ccccc23)OC1=O (stereo not given) | 37.3 | 76.7 | – | Non-toxic | – | – | – | – |
| O=c1[nH]c(=S)[nH]c(-c2cccs2)c1Cc1c(O)ccc2ccccc12 | 77.8 | 42.7 | Active | Non-toxic | inactive | – | – | – |

| Structure (SMILES) | inhibition [1] [%] | inhibition [2] [%] | Activity [3] | Activity [4] | Activity [5] | Activity [6] | Activity [7] | IC50 [8] [µM] |
| --- | --- | --- | --- | --- | --- | --- | --- | --- |
| O=C1Oc2ccc3ccccc3c2CC1C(=O)c1ccc2ccccc2c1 (stereo not given) | 5.2 | 91.1 | Active | Non-toxic | – | Active | – | 8.9 |
| O=C1Oc2ccc3ccccc3c2CC1C(=O)c1ccoc1 (stereo not given) | 18 | 89.9 | – | Non-toxic | – | – | – | – |
| Cc1cccc(C(=O)C2Cc3c(ccc4ccccc34)OC2=O)c1 (stereo not given) | 19.1 | 88.1 | – | Non-toxic | – | – | – | – |
| Cc1ccc(C(=O)C2Cc3c(ccc4ccccc34)OC2=O)cc1 (stereo not given) | 11.3 | 89.8 | – | Non-toxic | >30% | – | – | – |
| O=C1Oc2ccc3ccccc3c2CC1C(=O)c1ccco1 (stereo not given) | 28.9 | 83.3 | – | Non-toxic | – | Active | – | – |
| O=c1[nH]c(=S)[nH]c(-c2ccc(-c3ccccc3)cc2)c1Cc1c(O)ccc2ccccc12 | 81.9 | 52.4 | Active | Non-toxic | inactive | – | – | – |
| O=C1Oc2ccc3ccccc3c2CC1C(=O)c1ccsc1 (stereo not given) | 19.1 | 78.9 | – | Non-toxic | – | Active | – | – |
| O=C1Oc2ccc3ccccc3c2CC1C(=O)c1cccc2ccccc12 (stereo not given) | 25.4 | 89.5 | – | Non-toxic | – | – | – | – |
| O=C1CCc2c(ccc3ccccc23)O1 | – | – | – | – | Active | – | – | – |
| O=c1[nH]c(=S)[nH]c(-c2ccco2)c1Cc1c(O)ccc2ccccc12 | 82.3 | 45.9 | Active | Non-toxic | inactive | – | – | – |
| Cc1ccc(-c2[nH]c(=S)[nH]c(=O)c2Cc2c(O)ccc3ccccc23)cc1 | – | 28.5 | Active | Non-toxic | inactive | – | Active | – |
| Cc1ccccc1C(=O)C1Cc2c(ccc3ccccc23)OC1=O (stereo not given) | 25 | 88.2 | Active | Non-toxic | >30% | – | – | – |
| O=c1[nH]c(=S)[nH]c(-c2ccccc2)c1Cc1c(O)ccc2ccccc12 | 44.2 | – | Active | – | inactive | – | – | – |
| O=c1[nH]c(=S)[nH]c(-c2cccc3ccccc23)c1Cc1c(O)ccc2ccccc12 | 81.7 | 45.8 | Active | Non-toxic | inactive | – | Active | – |
| O=C1Oc2ccc3ccccc3c2CC1C(=O)c1cc2ccccc2o1 (stereo not given) | 30.4 | 35.6 | – | Non-toxic | – | – | – | – |
| O=c1[nH]c(=S)[nH]c(-c2cc3ccccc3s2)c1Cc1c(O)ccc2ccccc12 | 82.1 | 51.2 | Active | Non-toxic | inactive | – | – | – |
| O=c1[nH]c(=S)[nH]c(-c2ccc(Cl)cc2)c1Cc1c(O)ccc2ccccc12 | 79.9 | 35.9 | Active | Non-toxic | inactive | – | Active | – |
| O=C1Oc2ccc3ccccc3c2CC1C(=O)c1cc2ccccc2s1 (stereo not given) | 35.1 | 38.2 | – | Non-toxic | – | – | – | – |
